Experimental data published in ChEMBL document CHEMBL2385012, “Caesalpins A-H, bioactive cassane-type diterpenes from the seeds of Caesalpinia minax” (J Nat Prod, 2013).

What was measured:
Assay type in all cases: functional, cell-based
[1] = tested on: HepG2; test: Cytotoxicity against human HepG2 cells assessed as growth inhibition after 48 hrs by MTT assay; conditions: HepG2, 48 h
Summary of the method: (§1)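 Cells grown in DMEM with 10% FBS and seeded at 6 × 10^4 cells/mL. Five concentrations per compound added from DMSO, each tested in triplicate. Incubated 48 h at 37 °C under 5% CO2. MTT (4 mg/mL) added, then 4 h further incubation. Medium removed, formazan dissolved in DMSO, absorbance read at 570 nm. IC50 reported as mean ± SD of triplicate experiments. Doxorubicin served as positive control.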

[2] = tested on: MCF7; test: Cytotoxicity against human MCF7 cells assessed as growth inhibition after 48 hrs by MTT assay; conditions: MCF7, 48 h; summary of the method: as §1
[3] = tested on: A549; test: Cytotoxicity against human A549 cells assessed as growth inhibition after 48 hrs by MTT assay; conditions: A549, 48 h; summary of the method: as §1
[4] = tested on: AGS; test: Cytotoxicity against human AGS cells assessed as growth inhibition after 48 hrs by MTT assay; summary of the method: as §1
[5] = tested on: K562; test: Cytotoxicity against human K562 cells assessed as growth inhibition

Structure (SMILES)	IC50 [1]	IC50 [2]	IC50 [3]	IC50 [4]	IC50 [5]
COC(=O)CC1=C(C)C2=C[C@H](OC(C)=O)[C@@]3(O)C(C)(C)CC[C@H](OC(C)=O)[C@]3(C)[C@H]2CC1=O	4.7 µM	2.1 µM	14.6 µM	> 50 µM	–
COC(CC1=C(C)[C@@H]2[C@@H](OC(C)=O)[C@H](OC(C)=O)[C@@]3(O)C(C)(C)CC[C@H](OC(C)=O)[C@]3(C)[C@H]2CC1=O)OC	10.6 µM	15.6 µM	31.8 µM	45.8 µM	–
C=C1C2=CC(=O)O[C@]2(OC)C[C@H]2[C@H]1[C@@H](O)C[C@@]1(O)C(C)(C)CC[C@H](OC(C)=O)[C@]21C	34.7 µM	> 50 µM	> 50 µM	> 50 µM	–
COc1cccc2c1C(=O)c1c(O)c3c(c(O)c1C2=O)C[C@@](O)(C(=O)CO)C[C@@H]3O[C@H]1C[C@H](N)[C@H](O)[C@H](C)O1 [DOXORUBICIN]	0.59 µM	0.94 µM	0.74 µM	1.2 µM	–
CC(=O)O[C@@H]1[C@@H]2[C@H](C=C3OC(=O)C=C3[C@@]2(C)O)[C@@]2(C)[C@@H](OC(C)=O)CCC(C)(C)[C@]2(O)[C@H]1OC(C)=O	> 50 µM	41.2 µM	> 50 µM	> 50 µM	–
COC(=O)CC1=C(C)[C@@H]2[C@@H](OC(C)=O)[C@H](OC(C)=O)[C@@]3(O)C(C)(C)CC[C@H](OC(C)=O)[C@]3(C)[C@H]2CC1=O	18.5 µM	7.9 µM	25.2 µM	48.3 µM	–
CC(=O)OC1CC(C)(C)[C@]2(O)C[C@H](O)[C@H]3[C@@H](C)C4=CC(=O)O[C@]4(O)C[C@@H]3[C@@]2(C)[C@H]1OC(C)=O (stereo partly drawn)	> 50 µM	36.1 µM	31.9 µM	> 50 µM	–
CC(=O)O[C@H]1CC(C)(C)[C@]2(O)CC[C@H]3[C@@H](C)C4=CC(=O)OC4=C[C@@H]3[C@@]2(C)[C@H]1OC(C)=O	> 50 µM	> 50 µM	> 50 µM	> 50 µM	–
CO[C@@]12C[C@H]3[C@@H](CC[C@@]4(O)C(C)(C)C[C@H](OC(C)=O)[C@H](OC(C)=O)[C@]34C)[C@@H](C)C1=CC(=O)O2	> 50 µM	46.1 µM	> 50 µM	> 50 µM	–
CC(=O)O[C@H]1CCC(C)(C)[C@]2(O)[C@@H](OC(C)=O)[C@H](O)c3c(cc4occc4c3C)[C@@]12C	> 50 µM	> 50 µM	> 50 µM	> 50 µM	–
C=C1C2=CC(=O)O[C@]2(OC)C[C@H]2[C@H]1[C@@H](O)[C@H](OC(C)=O)[C@@]1(O)C(C)(C)CC[C@H](OC(C)=O)[C@]21C	38.9 µM	> 50 µM	> 50 µM	> 50 µM	–
CO[C@@]12C[C@H]3[C@@H](C[C@H](OC(C)=O)[C@@]4(O)C(C)(C)C[C@H](OC(C)=O)[C@H](OC(C)=O)[C@]34C)[C@](C)(O)C1=CC(=O)O2	47.2 µM	> 50 µM	> 50 µM	29.1 µM	–
C#C[C@@]12O[C@]1(C=O)[C@]1(C)CC[C@H]3C(C)(C)CCC[C@]3(C)[C@H]1CC2=O [ESCOBARINE A]	–	–	–	–	2.52 µM
CC(=O)O[C@H]1CCC(C)(C)C2=CC(=O)c3c(cc4occc4c3C)[C@]21C	> 50 µM	> 50 µM	24.8 µM	6.5 µM	–
